Measurements as given in ChEMBL document CHEMBL1828518, “Arylazolylthioacetanilide. Part 8: Design, synthesis and biological evaluation of novel 2-(2-(2,4-dichlorophenyl)-2H-1,2,4-triazol-3-ylthio)-N-arylacetamides as potent HIV-1 inhibitors” (Eur J Med Chem, 2011).
Active and inactive are the calls of the source. The rule behind the calls is not given here.

Legend:
[1] = test system: Human immunodeficiency virus 1; assay: Antiviral activity against HIV-1 3B infected in human MT4 cells assessed as inhibition of virus-induced syncytium formation after 5 days by MTT assay; type: functional, organism-based; conditions: Human immunodeficiency virus 1, 3B, MT4, 120 h
Procedure, shortened: (§1)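 MT-4 cells (exponentially growing, spun 5 min at 1000 rpm, resuspended at 6 × 10⁵ cells/mL) infected with HIV-1 IIIB or HIV-2 ROD at 100–300 CCID50. Compounds added at infection in triplicate wells as serial fivefold dilutions, with untreated infected and mock-infected controls. Viability read by MTT at 540 and 690 nm after 5 days, from the median OD of three wells.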

[2] = Selectivity index, ratio of CC50 for human MT4 cells to EC50 for HIV-1 3B infected in human MT4 cells; type: toxicity, cell-based; conditions: uninfected and infected with HIV-1 3B, read-out: Ratio CC50/EC50
Procedure, shortened: (§2)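 Selectivity index calculated as CC50 divided by EC50. Both values come from MTT readings taken 5 days after infection, on mock-infected and virus-infected MT-4 cells run in parallel.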

[3] = Selectivity index, ratio of CC50 for human MT4 cells to EC50 for HIV-2 ROD infected in human MT4 cells; type: toxicity, cell-based; conditions: uninfected and infected with HIV-2 ROD, read-out: Ratio CC50/EC50; procedure, shortened: as §2
[4] = test system: Human immunodeficiency virus 2; assay: Antiviral activity against HIV-2 ROD infected in human MT4 cells assessed as inhibition of virus-induced syncytium formation after 5 days by MTT assay; type: functional, organism-based; conditions: Human immunodeficiency virus 2, ISOLATE ROD, MT4, 120 h; procedure, shortened: as §1
[5] = Cytotoxicity against human MT4 cells assessed as cell viability after 5 days by MTT assay; type: cell-based
Procedure, shortened: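 MT-4 cells at 6 × 10⁵ cells/mL, mock-infected with culture medium and run in parallel with the antiviral plates. Test compounds given as serial fivefold dilutions in triplicate wells. After 5 days viability read by MTT reduction to formazan at 540 and 690 nm, using the median OD of three wells.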

[6] = test system: Human immunodeficiency virus 1; assay: Antiviral activity against HIV-1 3B harboring RT Y181C mutant infected in human MT4 cells assessed as inhibition of virus-induced syncytium formation after 5 days by MTT assay; type: functional, organism-based
Procedure, shortened: (§3)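 Exponentially growing MT-4 cells, pelleted and resuspended at 6 × 10⁵ cells/mL, were infected with virus stock at 100-300 CCID50. Test compounds were added at infection as serial fivefold dilutions, in triplicate wells. After 5 days, viability was read by MTT reduction at 540 and 690 nm using the median OD of three wells.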

[7] = test system: Human immunodeficiency virus 1; assay: Antiviral activity against HIV-1 3B harboring RT F227L and V106A mutant infected in human MT4 cells assessed as inhibition of virus-induced syncytium formation after 5 days by MTT assay; type: functional, organism-based; procedure, shortened: as §3
[8] = test system: Human immunodeficiency virus 1; assay: Antiviral activity against HIV-1 3B harboring RT Y188L mutant infected in human MT4 cells assessed as inhibition of virus-induced syncytium formation after 5 days by MTT assay; type: functional, organism-based; procedure, shortened: as §3
[9] = test system: Human immunodeficiency virus 1; assay: Antiviral activity against HIV-1 3B harboring RT K103N and Y181C mutant infected in human MT4 cells assessed as inhibition of virus-induced syncytium formation after 5 days by MTT assay; type: functional, organism-based; procedure, shortened: as §3
[10] = test system: Human immunodeficiency virus 1; assay: Antiviral activity against HIV-1 3B harboring RT K103N mutant infected in human MT4 cells assessed as inhibition of virus-induced syncytium formation after 5 days by MTT assay; type: functional, organism-based; conditions: Human immunodeficiency virus 1, 3B, MT4, 120 h; procedure, shortened: as §3
[11] = test system: Human immunodeficiency virus 1; assay: Antiviral activity against HIV-1 3B harboring RT L100I mutant infected in human MT4 cells assessed as inhibition of virus-induced syncytium formation after 5 days by MTT assay; type: functional, organism-based; conditions: Human immunodeficiency virus 1, 3B, MT4, 120 h; procedure, shortened: as §3
[12] = test system: Human immunodeficiency virus 1; assay: Antiviral activity against HIV-1 3B harboring RT E138K mutant infected in human MT4 cells assessed as inhibition of virus-induced syncytium formation after 5 days by MTT assay; type: functional, organism-based; conditions: Human immunodeficiency virus 1, 3B, MT4, 120 h; procedure, shortened: as §3
[13] = test system: Human immunodeficiency virus 1; assay: Ratio of EC50 for HIV-1 3B harboring RT E138K mutant infected in human MT4 cells to EC50 for wild type HIV-1 3B infected in human MT4 cells; type: functional
Procedure, shortened: (§4)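 Fold resistance is the EC50 against the drug-resistant strain divided by the EC50 against wild-type HIV-1 IIIB. Both values come from the same MT-4 assay: 5-day infection, MTT viability read-out, and serial fivefold compound dilutions in triplicate wells.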

[14] = test system: Human immunodeficiency virus 1; assay: Ratio of EC50 for HIV-1 3B harboring RT K103N mutant infected in human MT4 cells to EC50 for wild type HIV-1 3B infected in human MT4 cells; type: functional; procedure, shortened: as §4
[15] = test system: Human immunodeficiency virus 1; assay: Ratio of EC50 for HIV-1 3B harboring RT L100I mutant infected in human MT4 cells to EC50 for wild type HIV-1 3B infected in human MT4 cells; type: functional; procedure, shortened: as §4

| SMILES | EC50 [1] | selectivity ratio [2] | selectivity ratio [3] | EC50 [4] | CC50 at 120 h [5] | inhibition [6] | inhibition [7] | inhibition [8] | inhibition [9] | EC50 [10] | EC50 [11] | EC50 [12] | Ratio EC50 [13] | Ratio EC50 [14] | Ratio EC50 [15] | EC50 ([9]; Human immunodeficiency virus 1, 3B, MT4, 120 h) |
| --- | --- | --- | --- | --- | --- | --- | --- | --- | --- | --- | --- | --- | --- | --- | --- | --- |
| O=C(CSc1ncnn1-c1ccc(Cl)cc1Cl)Nc1ccc(Cl)cc1Br | > 189 µM | < 1 | < 1 | > 189 µM | 189 µM |  |  |  |  |  |  |  |  |  |  |  |
| Cc1ccnc2c1NC(=O)c1cccnc1N2C1CC1 [NEVIRAPINE] | 0.19 µM |  |  | > 15 µM | > 15 µM | inactive | inactive | inactive | inactive | 7.25 µM | 1.92 µM | 0.18 µM |  |  |  |  |
| Nc1ccn([C@H]2CC[C@@H](CO)O2)c(=O)n1 [ZALCITABINE] | 0.75 µM | > 127 | > 108 | 0.88 µM | > 94 µM |  |  |  |  |  |  |  |  |  |  |  |
| O=C(CSc1ncnn1-c1ccc(Cl)cc1Cl)Nc1cccnc1Cl | 4.99 µM | 20 | < 1 | > 98.5 µM | 98.5 µM | inactive | inactive | inactive | inactive | 10.5 µM | 15.4 µM | 6.79 µM | 4.3 | 2.8 | 4.4 |  |
| O=c1[nH]cnc2c1ncn2[C@H]1CC[C@@H](CO)O1 [DIDANOSINE] | 8.86 µM | > 24 | > 13 | 16 µM | > 211 µM |  |  |  |  |  |  |  |  |  |  |  |
| Cc1cn([C@H]2C[C@H](N=[N+]=[N-])[C@@H](CO)O2)c(=O)[nH]c1=O [ZIDOVUDINE] | 0.0076 µM | > 11600 | > 28300 | 0.0033 µM | > 88.3 µM | inactive | inactive | inactive | inactive | 0.011 µM | 0.0049 µM | 0.02 µM | 1.4 | 0.71 | 0.32 |  |
| CCOC(=O)c1ccc(NC(=O)CSc2ncnn2-c2ccc(Cl)cc2Cl)cc1 | > 22.8 µM | < 1 | < 1 | > 22.8 µM | 22.8 µM |  |  |  |  |  |  |  |  |  |  |  |
| CC(C)Nc1cccnc1N1CCN(C(=O)c2cc3cc(NS(C)(=O)=O)ccc3[nH]2)CC1.CS(=O)(=O)O [DELAVIRDINE MESYLATE] |  |  |  |  |  | inactive | inactive | inactive | inactive | 1.72 µM | 2.23 µM | 0.06 µM | 1.9 | 52.8 | 68.3 |  |
| Cc1cc(C#N)cc(C)c1Oc1nc(Nc2ccc(C#N)cc2)nc(N)c1Br [ETRAVIRINE] |  |  |  |  |  | inactive | inactive | inactive | inactive | 0.00184 µM | 0.0046 µM | 0.008 µM | 2.6 | 0.62 | 1.54 |  |
| CC(=O)c1ccc(NC(=O)CSc2ncnn2-c2ccc(Cl)cc2Cl)c(Br)c1 | > 114 µM | < 1 | < 1 | > 114 µM | 114 µM |  |  |  |  |  |  |  |  |  |  |  |
| O=C(CSc1ncnn1-c1ccc(Cl)cc1Cl)Nc1ccc(Cl)cc1Cl | 34.4 µM | 5 | < 1 | > 172 µM | 172 µM |  |  |  |  |  |  |  |  |  |  |  |
| Cc1ccc(NC(=O)CSc2ncnn2-c2ccc(Cl)cc2Cl)c([N+](=O)[O-])c1 | > 285 µM |  |  | > 285 µM | > 285 µM |  |  |  |  |  |  |  |  |  |  |  |
| O=C1Nc2ccc(Cl)cc2[C@@](C#CC2CC2)(C(F)(F)F)O1 [EFAVIRENZ] |  |  |  |  |  | inactive | inactive | inactive | inactive | 0.108 µM | 0.054 µM | 0.0055 µM |  |  |  |  |
| Cc1ccccc1NC(=O)CSc1ncnn1-c1ccc(Cl)cc1Cl | 32.4 µM | 3 | < 1 | > 106 µM | 106 µM |  |  |  |  |  |  |  |  |  |  |  |
| O=C(CSc1ncnn1-c1ccc(Cl)cc1Cl)Nc1ccccc1Cl | 6.21 µM | 5 | < 1 | > 29.1 µM | 29.1 µM | inactive | inactive | inactive | inactive | 16.1 µM | 21.4 µM | 20.9 µM | 3.6 | 2.8 | 3.7 |  |
| COC(=O)c1ccc(NC(=O)CSc2ncnn2-c2ccc(Cl)cc2Cl)cc1 | > 26.3 µM | < 1 | < 1 | > 26.3 µM | 26.3 µM |  |  |  |  |  |  |  |  |  |  |  |
| Cc1ccc(NC(=O)CSc2ncnn2-c2ccc(Cl)cc2Cl)c(Br)c1 | > 184 µM |  |  | > 184 µM | > 184 µM |  |  |  |  |  |  |  |  |  |  |  |
| NS(=O)(=O)c1ccc(NC(=O)CSc2nnc(Br)n2-c2ccc(C3CC3)c3ccccc23)c(Cl)c1 |  |  |  |  |  |  |  |  |  |  |  |  |  |  |  | 0.23 µM |
| O=C(CSc1ncnn1-c1ccc(Cl)cc1Cl)Nc1ccccc1F | > 38.4 µM | < 1 | < 1 | > 38.4 µM | 38.4 µM |  |  |  |  |  |  |  |  |  |  |  |
